ChEMBL document CHEMBL2434966, “Novel N-4-piperazinyl-ciprofloxacin-chalcone hybrids: synthesis, physicochemical properties, anticancer and topoisomerase I and II inhibitory activity” (Eur J Med Chem, 2013)

Legend:
[1] = tested on: HOP-62; assay: Growth inhibition of human HOP62 cells after 48 hrs by sulforhodamine B assay; assay type: functional; settings: HOP-62, 48 h
Procedure, shortened: (§1)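 NCI 60-panel five-dose test at 10-fold dilutions, 10^-4 to 10^-8 M, with 48 h continuous exposure and SRB protein read-out. Percent growth derived from time-zero, untreated-control and treated absorbances. GI50 is the concentration where [(Ti-Tz)/(C-Tz)]×100 = 50. TGI is taken at Ti = Tz. LC50 is taken at [(Ti-Tz)/Tz]×100 = -50.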

[2] = tested on: BT-549; assay: Growth inhibition of human BT549 cells assessed as cell growth at 10^-5 M after 48 hrs by sulforhodamine B assay; assay type: functional; settings: BT-549, 48 h, read-out: Activity
Procedure, shortened: (§2)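 NCI 60-cell-line primary screen. Single concentration of 10^-5 M, 48 h incubation. End point by sulforhodamine B protein staining read spectrophotometrically. Reported as percent growth of treated cells relative to untreated control cells.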

[3] = tested on: OVCAR-4; assay: Growth inhibition of human OVCAR4 cells assessed as cell growth at 10^-5 M after 48 hrs by sulforhodamine B assay; assay type: functional; settings: OVCAR-4, 48 h, read-out: Activity
Procedure, shortened: (§3)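 NCI 60-cell-line primary one-dose screen. Cells were exposed to a single 10^-5 M concentration for 48 h. The end point was sulforhodamine B protein staining, read spectrophotometrically. Results are reported as percent growth of treated cells relative to untreated control cells.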

[4] = tested on: KM12; assay: Growth inhibition of human KM12 cells after 48 hrs by sulforhodamine B assay; assay type: functional; settings: KM12, 48 h; for CC50: read-out: LC50 (the source's name); procedure, shortened: as §1
[5] = tested on: MDA-MB-435; assay: Growth inhibition of human MDA-MB-435 cells after 48 hrs by sulforhodamine B assay; assay type: functional; settings: MDA-MB-435, 48 h
Procedure, shortened: (§4)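 NCI five-dose screen on the full 60-cell-line panel. Cells were given 10-fold dilutions from 10^-4 to 10^-8 M with continuous 48 h exposure, and growth was read by SRB staining. Percent growth was taken from time-zero, control and treated absorbances. GI50, TGI and LC50 were then derived, the GI50 being the concentration that gives a 50% lower net protein increase than control.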

[6] = tested on: PC-3; assay: Growth inhibition of human PC3 cells assessed as cell growth at 10^-5 M after 48 hrs by sulforhodamine B assay; assay type: functional; settings: PC-3, 48 h, read-out: Activity; procedure, shortened: as §3
[7] = tested on: SK-OV-3; assay: Growth inhibition of human SKOV3 cells after 48 hrs by sulforhodamine B assay; assay type: functional; settings: SK-OV-3, 48 h; procedure, shortened: as §4
[8] = Growth inhibition of human NCI-ADR-RES cells after 48 hrs by sulforhodamine B assay; assay type: functional; settings: for CC50: read-out: LC50 (the source's name); procedure, shortened: as §4
[9] = tested on: HCT-116; assay: Growth inhibition of human HCT116 cells after 48 hrs by sulforhodamine B assay; assay type: functional; settings: HCT-116, 48 h; procedure, shortened: as §1
[10] = tested on: NCI-H23; assay: Growth inhibition of human NCI-H23 cells assessed as cell growth at 10^-5 M after 48 hrs by sulforhodamine B assay; assay type: functional; settings: NCI-H23, 48 h, read-out: Activity; procedure, shortened: as §3
[11] = target: T1, DNA topoisomerase 1 (Homo sapiens) (UniProt P11387); assay: Inhibition of human recombinant topoisomerase 1-mediated relaxation of supercoiled pBR322 DNA at 20 uM after 30 mins by agarose gel electrophoresis relative to control
T1 sequence (whole entry): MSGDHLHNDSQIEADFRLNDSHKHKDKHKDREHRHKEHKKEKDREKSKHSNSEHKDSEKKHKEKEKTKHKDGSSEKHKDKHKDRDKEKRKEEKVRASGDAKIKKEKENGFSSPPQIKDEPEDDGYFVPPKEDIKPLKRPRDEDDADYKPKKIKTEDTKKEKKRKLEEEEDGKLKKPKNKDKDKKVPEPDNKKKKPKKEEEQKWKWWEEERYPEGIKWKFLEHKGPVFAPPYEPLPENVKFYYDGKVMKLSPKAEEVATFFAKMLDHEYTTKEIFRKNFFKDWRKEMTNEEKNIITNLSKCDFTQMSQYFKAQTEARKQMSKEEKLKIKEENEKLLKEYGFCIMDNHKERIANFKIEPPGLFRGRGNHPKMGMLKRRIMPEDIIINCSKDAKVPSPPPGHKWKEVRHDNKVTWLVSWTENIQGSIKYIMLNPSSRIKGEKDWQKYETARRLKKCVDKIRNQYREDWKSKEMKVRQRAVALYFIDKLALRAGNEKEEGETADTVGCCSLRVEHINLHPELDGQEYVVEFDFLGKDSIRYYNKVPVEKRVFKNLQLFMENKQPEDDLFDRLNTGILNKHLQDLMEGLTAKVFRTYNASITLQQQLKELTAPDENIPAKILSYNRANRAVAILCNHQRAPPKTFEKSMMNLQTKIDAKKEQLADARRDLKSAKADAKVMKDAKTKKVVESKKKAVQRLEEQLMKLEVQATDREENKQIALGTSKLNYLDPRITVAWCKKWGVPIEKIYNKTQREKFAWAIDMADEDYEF
Procedure, shortened: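 Recombinant human topo I (0.4 units) with 100 ng supercoiled pBR322, 37 °C for 30 min in Tris-HCl pH 7.9, 150 mM NaCl, 0.1% BSA, 1 mM spermidine, 5% glycerol. Compounds came from 20 mM DMSO stocks, with matched DMSO in the enzyme-only control. Stopped with sarcosyl; 1% agarose/TAE gel, ethidium stain, UV densitometry. Camptothecin was the positive control.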

[12] = tested on: MOLT-4; assay: Growth inhibition of human MOLT4 cells assessed as cell growth at 10^-5 M after 48 hrs by sulforhodamine B assay; assay type: functional; settings: MOLT-4, 48 h, read-out: Activity; procedure, shortened: as §3
[13] = tested on: SF-295; assay: Growth inhibition of human SF295 cells assessed as cell growth at 10^-5 M after 48 hrs by sulforhodamine B assay; assay type: functional; settings: SF-295, 48 h, read-out: Activity; procedure, shortened: as §3
[14] = tested on: NCI-H522; assay: Growth inhibition of human NCI-H522 cells after 48 hrs by sulforhodamine B assay; assay type: functional; settings: NCI-H522, 48 h; for CC50: read-out: LC50 (the source's name); procedure, shortened: as §4
[15] = tested on: TK-10; assay: Growth inhibition of human TK10 cells assessed as cell growth at 10^-5 M after 48 hrs by sulforhodamine B assay; assay type: functional; settings: TK-10, 48 h, read-out: Activity
Procedure, shortened: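 NCI primary one-dose screen: single concentration of 10^-5 M added to culture, 48 h incubation, SRB protein-dye endpoint. Percent growth of treated cells measured spectrophotometrically against untreated controls.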

[16] = tested on: SN12C; assay: Growth inhibition of human SN12C cells assessed as cell growth at 10^-5 M after 48 hrs by sulforhodamine B assay; assay type: functional; settings: read-out: Activity; procedure, shortened: as §3
[17] = tested on: K562; assay: Growth inhibition of human K562 cells assessed as cell growth at 10^-5 M after 48 hrs by sulforhodamine B assay; assay type: functional; settings: K562, 48 h, read-out: Activity; procedure, shortened: as §2
[18] = tested on: OVCAR-8; assay: Growth inhibition of human OVCAR8 cells after 48 hrs by sulforhodamine B assay; assay type: functional; settings: OVCAR-8, 48 h; for CC50: read-out: LC50 (the source's name); procedure, shortened: as §4

Compound	GI50 [1]	LC50 (concentration killing 50% of starting cells) [1]	TGI [1]	growth at 10 µM [2]	growth at 10 µM [3]	GI50 [4]	TGI [4]	CC50 [4]	GI50 [5]	LC50 [5]	TGI [5]	growth at 10 µM [6]	GI50 [7]	LC50 [7]	TGI [7]	GI50 [8]	TGI [8]	CC50 [8]	GI50 [9]	TGI [9]	also measured
O=C(CN1CCN(c2cc3c(cc2F)c(=O)c(C(=O)O)cn3C2CC2)CC1)Nc1ccc(C(=O)/C=C/c2ccccc2)cc1	4.46 µM	> 100 µM	> 100 µM	9.61%	86.4%	4.11 µM	> 100 µM	> 100 µM	2.94 µM	> 100 µM	> 100 µM	55.2%	27.3 µM	> 100 µM	> 100 µM	9.75 µM	> 100 µM	> 100 µM	0.66 µM	2.68 µM	LC50 [9]: 9.55 µM; growth at 10 µM [10]: 24%; inhibition [11]: 6.4%; growth at 10 µM [12]: 19%; growth at 10 µM [13]: 15.2%; GI50 [14]: 1.7 µM; TGI [14]: 7.78 µM; CC50 [14]: > 100 µM; growth at 10 µM [15]: 39.9%; growth at 10 µM [16]: 11.3%; growth at 10 µM [17]: 14.2%; GI50 [18]: 3.07 µM; TGI [18]: > 100 µM; CC50 [18]: > 100 µM
COc1cc(/C=C/C(=O)c2ccc(NC(=O)CN3CCN(c4cc5c(cc4F)c(=O)c(C(=O)O)cn5C4CC4)CC3)cc2)cc(OC)c1OC	0.36 µM	56.9 µM	11.4 µM	-86.7%	16.4%	0.53 µM	3.17 µM	> 100 µM	0.3 µM	> 100 µM	1.7 µM	21.5%	3.57 µM	> 100 µM	> 100 µM	57.6 µM	> 100 µM	> 100 µM	0.23 µM	0.69 µM	growth at 10 µM [10]: -35.6%; inhibition [11]: 11.5%; growth at 10 µM [12]: -1.1%; growth at 10 µM [13]: -27.2%; GI50 [14]: 0.66 µM; TGI [14]: 3.19 µM; CC50 [14]: 17.9 µM; growth at 10 µM [15]: 19.1%; growth at 10 µM [16]: 10.3%; growth at 10 µM [17]: 1.66%; GI50 [18]: 0.34 µM; TGI [18]: 26.7 µM; CC50 [18]: > 100 µM
